Measurements published in ChEMBL document CHEMBL4138201, “Synthesis and biological evaluation of sulfur-containing shikonin oxime derivatives as potential antineoplastic agents” (Eur J Med Chem, 2018).

Columns and labels:
[1] = test system: HCT-15; experiment: Cytotoxicity against human HCT15 cells after 48 hrs by MTT assay; assay type: functional, cell-based; conditions: HCT-15, 48 h
Summary of the method: (§1)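 MTT colorimetric assay. Shikonin and 5-fluorouracil served as reference agents. IC₅₀ obtained by linear regression of each compound's concentration–response curve.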

[2] = test system: MGC-803; experiment: Cytotoxicity against human MGC803 cells after 48 hrs by MTT assay; assay type: functional, cell-based; conditions: MGC-803, 48 h; summary of the method: as §1
[3] = test system: Bel-7402; experiment: Cytotoxicity against human Bel7402 cells after 48 hrs by MTT assay; assay type: functional, cell-based; conditions: Bel-7402, 48 h; summary of the method: as §1
[4] = test system: MCF7; experiment: Cytotoxicity against human MCF7 cells after 48 hrs by MTT assay; assay type: functional, cell-based; conditions: MCF7, 48 h; summary of the method: as §1
[5] = Cytotoxicity against human HSF cells after 48 hrs by MTT assay; assay type: cell-based; summary of the method: as §1

Row | SMILES | IC50 [1] [µM] | IC50 [2] [µM] | IC50 [3] [µM] | IC50 [4] [µM] | IC50 [5] [µM]
1 | CCCCCCSC(CC=C(C)C)c1cc(OC)c2c(c1OC)/C(=N/O)C=C/C2=N\O (stereo not given) | 3.46 | 6.73 | 11.7 | 34.6 | > 50
2 | COc1cc(C(CC=C(C)C)SC(=O)c2ccc(NC(=O)OC(C)(C)C)cc2)c(OC)c2c1/C(=N/O)C=C/C2=N\O (stereo not given) | 3.39 | 6.56 | 9.17 | 32.4 | > 50
3 | COc1ccccc1C(=O)SC(CC=C(C)C)c1cc(OC)c2c(c1OC)/C(=N/O)C=C/C2=N\O (stereo not given) | 0.89 | 1.37 | 1.06 | 19.8 | > 50
4 | COc1ccc(C(=O)S[C@@H](CC=C(C)C)c2cc(OC)c3c(c2OC)/C(=N/O)C=C/C3=N\O)cc1OC | 0.38 | 1.12 | 0.85 | 15.2 | > 50
5 | CCCCCCCCSC(CC=C(C)C)c1cc(OC)c2c(c1OC)/C(=N/O)C=C/C2=N\O (stereo not given) | 1.25 | 2.29 | 6.37 | 25.7 | > 50
6 | COc1cc(C(CC=C(C)C)SC(=O)c2ccc(Cl)cc2)c(OC)c2c1/C(=N/O)C=C/C2=N\O (stereo not given) | 0.82 | 1.45 | 1.16 | 20.4 | > 50
7 | COc1cc(C(CC=C(C)C)SC(=O)c2cccnc2)c(OC)c2c1/C(=N/O)C=C/C2=N\O (stereo not given) | 3.45 | 7.56 | 10.2 | 37.5 | > 50
8 | COc1cc(C(CC=C(C)C)SC(=O)c2ccccc2F)c(OC)c2c1/C(=N/O)C=C/C2=N\O (stereo not given) | 0.62 | 1.52 | 1.34 | 23 | > 50
9 | CCCCCCCCCCCCSC(CC=C(C)C)c1cc(OC)c2c(c1OC)/C(=N/O)C=C/C2=N\O (stereo not given) | 14.7 | 31.6 | 34.3 | > 50 | > 50
10 | COc1cc([C@@H](CC=C(C)C)SCCC(C)C)c(OC)c2c1/C(=N/O)C=C/C2=N\O | 1.94 | 5.87 | 8.95 | 39.4 | > 50
11 | CCCCCC(=O)SC(CC=C(C)C)c1cc(OC)c2c(c1OC)/C(=N/O)C=C/C2=N\O (stereo not given) | 7.21 | 16.9 | 22.4 | 45.7 | > 50
12 | CCCCSC(CC=C(C)C)c1cc(OC)c2c(c1OC)/C(=N/O)C=C/C2=N\O (stereo not given) | 4.37 | 9.32 | 12.6 | 36 | > 50
13 | COc1cc(C(CC=C(C)C)SC(=O)C=C(C)C)c(OC)c2c1/C(=N/O)C=C/C2=N\O (stereo not given) | 1.56 | 3.96 | 4.53 | 29.9 | > 50
14 | CCSC(CC=C(C)C)c1cc(OC)c2c(c1OC)/C(=N/O)C=C/C2=N\O (stereo not given) | 7.15 | 12.5 | 20.1 | 44.2 | > 50
15 | COc1cc(C(CC=C(C)C)SC(=O)c2ccc(C)cc2)c(OC)c2c1/C(=N/O)C=C/C2=N\O (stereo not given) | 0.47 | 0.92 | 0.72 | 15.8 | > 50
16 | COc1cc(C(CC=C(C)C)SC(=O)c2ccc(N)cc2)c(OC)c2c1/C(=N/O)C=C/C2=N\O (stereo not given) | 1.68 | 2.45 | 1.26 | 19.4 | > 50
17 | COc1cc(C(CC=C(C)C)SC/C=C(\C)CC/C=C(\C)CCC=C(C)C)c(OC)c2c1/C(=N/O)C=C/C2=N\O (stereo not given) | 5.96 | 9.98 | 14.7 | 37.4 | > 50
18 | COc1cc([C@H](CC=C(C)C)SCCC(C)C)c(OC)c2c1/C(=N/O)C=C/C2=N\O | 0.92 | 3.12 | 4.85 | 26.3 | > 50

Row | SMILES | IC50 [1] [µM] | IC50 [2] [µM] | IC50 [3] [µM] | IC50 [4] [µM] | IC50 [5] [µM]
19 | COc1cc(C(CC=C(C)C)SC(=O)c2ccco2)c(OC)c2c1/C(=N/O)C=C/C2=N\O (stereo not given) | 1.98 | 5.01 | 7.3 | 28.3 | > 50
20 | CCCCCCCSC(CC=C(C)C)c1cc(OC)c2c(c1OC)/C(=N/O)C=C/C2=N\O (stereo not given) | 1.97 | 5.51 | 8.15 | 30.6 | > 50
21 | CCCCCCCCCCSC(CC=C(C)C)c1cc(OC)c2c(c1OC)/C(=N/O)C=C/C2=N\O (stereo not given) | 7.43 | 19.2 | 25.4 | 48.3 | > 50
22 | COc1cc(C(CC=C(C)C)SCC=C(C)C)c(OC)c2c1/C(=N/O)C=C/C2=N\O (stereo not given) | 3.8 | 7.05 | 12.6 | 33.7 | > 50
23 | CCCCCCCCCSC(CC=C(C)C)c1cc(OC)c2c(c1OC)/C(=N/O)C=C/C2=N\O (stereo not given) | 4.09 | 9.86 | 13.8 | 37.8 | > 50
24 | COc1cc(C(CC=C(C)C)SC(=O)c2ccccc2Cl)c(OC)c2c1/C(=N/O)C=C/C2=N\O (stereo not given) | 0.53 | 1.69 | 0.87 | 19.2 | > 50
25 | COc1cc([C@@H](CC=C(C)C)SC(=O)c2ccccc2)c(OC)c2c1/C(=N/O)C=C/C2=N\O | 1.06 | 2.67 | 2.97 | 25.5 | > 50
26 | COc1cc(C(CC=C(C)C)SC(=O)c2cccc(Cl)c2)c(OC)c2c1/C(=N/O)C=C/C2=N\O (stereo not given) | 2.64 | 8.73 | 12.1 | 42.9 | > 50
27 | COc1cc(C(CC=C(C)C)SC(=O)c2ccccc2)c(OC)c2c1/C(=N/O)C=C/C2=N\O (stereo not given) | 0.63 | 1.28 | 1.2 | 17.4 | > 50
28 | COc1cc(C(CC=C(C)C)SC(=O)CC(C)C)c(OC)c2c1/C(=N/O)C=C/C2=N\O (stereo not given) | 0.59 | 1.49 | 1.65 | 16.3 | > 50
29 | COc1ccc(C(=O)S[C@H](CC=C(C)C)c2cc(OC)c3c(c2OC)/C(=N/O)C=C/C3=N\O)cc1OC | 0.84 | 1.57 | 1.16 | 19.5 | > 50
30 | COc1cc(C(CC=C(C)C)SC(=O)c2ccc(C(F)(F)F)cc2)c(OC)c2c1/C(=N/O)C=C/C2=N\O (stereo not given) | 2.75 | 5.97 | 7.12 | 30.5 | > 50
31 | COc1cc(C(CC=C(C)C)SC(=O)c2ccncc2)c(OC)c2c1/C(=N/O)C=C/C2=N\O (stereo not given) | 7.32 | 19.4 | 26.8 | > 50 | > 50
32 | CC(C)=CC[C@@H](O)C1=CC(=O)c2c(O)ccc(O)c2C1=O [SHIKONIN] | 0.86 | 1.51 | 1.24 | 2.4 | 1.25
33 | COc1cc(C(CC=C(C)C)SC(=O)c2ccc(F)cc2)c(OC)c2c1/C(=N/O)C=C/C2=N\O (stereo not given) | 0.7 | 1.28 | 0.89 | 20.5 | > 50
34 | COc1cc(C(CC=C(C)C)SC(=O)c2cccs2)c(OC)c2c1/C(=N/O)C=C/C2=N\O (stereo not given) | 1.36 | 2.75 | 3.04 | 23.8 | > 50
35 | COc1cc(C(=O)S[C@H](CC=C(C)C)c2cc(OC)c3c(c2OC)/C(=N/O)C=C/C3=N\O)cc(OC)c1OC | 0.57 | 1.18 | 0.97 | 12.8 | > 50
